Assay results pooled from the literature.
Lines come from different studies, so protocols differ. Converted amounts (≈) assume the structure as drawn.

CC[C@H](C)[C@@H]([C@@H](CC(=O)N1CCC[C@H]1[C@H](OC)[C@@H](C)C(=O)N[C@H](C)[C@@H](O)c1ccccc1)OC)N(C)C(=O)[C@@H](NC(=O)[C@@H](NC)C(C)C)C(C)C
IC50 (Daudi; cell growth or viability, CCK-8): 0.00185 µM

N.N.[Cl][Pt][Cl]
IC50 (Daudi; cell growth or viability, ATP luminescence; 72 h): 0.86 µM

C#Cc1ccc(C=NNC(=O)c2ccc(COCC)cc2)c(O)c1
MIC80 (Cryptococcus neoformans; microbial growth, broth dilution; pH 7.4): 0.015 µg/mL (≈ 0.0465 µM)

S=P1(c2ccccc2)CCCCC1
IC50 (HaCaT; cell growth or viability, MTT; 72 h): > 100 µM

COc1cnc(OC)n2nc(NS(=O)(=O)c3c(OCC(F)F)cccc3C(F)(F)F)nc12
inhibition (HaCaT; cell growth or viability, CCK-8; 6.25 µM, 72 h): 0.85%

C#Cc1ccc(C=NNC(=O)c2ccc(COCCC)cc2)c(O)c1
MIC80 (Cryptococcus neoformans; microbial growth, broth dilution; pH 7.4): 0.015 µg/mL (≈ 0.0446 µM)

O=C1CCc2cc(-c3cccc(OC(=O)[C@H]4[C@H](c5ccccc5)[C@@H](C(=O)O)[C@H]4c4ccccc4)c3)ccc2N1
IC50 (WI-38; cell growth or viability, MTT): 77 µM

CC[C@H](C)C[C@H](C)CCCCCCCCC(=O)N[C@H]1C[C@@H](O)[C@@H](NCCN)NC(=O)[C@@H]2[C@@H](O)CCN2C(=O)[C@H]([C@H](O)CCN)NC(=O)[C@H]([C@H](O)[C@@H](O)c2ccc(O)cc2)NC(=O)[C@@H]2C[C@@H](O)CN2C(=O)[C@H]([C@@H](C)O)NC1=O
MFC (Nakaseomyces glabratus; microbial killing, broth dilution; ATCC15126; 48 h): 0.5 µg/mL (≈ 0.457 µM)

C#Cc1ccc(C=NNC(=O)c2cc(Br)cc(Br)c2O)c(O)c1
MIC80 (Cryptococcus neoformans; microbial growth, broth dilution; pH 7.4): 0.03 µg/mL (≈ 0.0685 µM)

S=P1(C2CCCCC2)CCCCC1
IC50 (HaCaT; cell growth or viability, MTT; 72 h): > 100 µM

C#Cc1cccc(O)c1C=NNC(=O)c1ccc(COC)cc1
MIC80 (Cryptococcus neoformans; microbial growth, broth dilution; pH 7.4): 0.06 µg/mL (≈ 0.195 µM)

O=C1CCP(=S)(c2ccccc2)CC1
IC50 (HaCaT; cell growth or viability, MTT; 72 h): 14.2 µM
